Data set [1] has as its target T1, Peroxisome proliferator-activated receptor gamma (Homo sapiens) (UniProt P37231).
T1 sequence (whole entry): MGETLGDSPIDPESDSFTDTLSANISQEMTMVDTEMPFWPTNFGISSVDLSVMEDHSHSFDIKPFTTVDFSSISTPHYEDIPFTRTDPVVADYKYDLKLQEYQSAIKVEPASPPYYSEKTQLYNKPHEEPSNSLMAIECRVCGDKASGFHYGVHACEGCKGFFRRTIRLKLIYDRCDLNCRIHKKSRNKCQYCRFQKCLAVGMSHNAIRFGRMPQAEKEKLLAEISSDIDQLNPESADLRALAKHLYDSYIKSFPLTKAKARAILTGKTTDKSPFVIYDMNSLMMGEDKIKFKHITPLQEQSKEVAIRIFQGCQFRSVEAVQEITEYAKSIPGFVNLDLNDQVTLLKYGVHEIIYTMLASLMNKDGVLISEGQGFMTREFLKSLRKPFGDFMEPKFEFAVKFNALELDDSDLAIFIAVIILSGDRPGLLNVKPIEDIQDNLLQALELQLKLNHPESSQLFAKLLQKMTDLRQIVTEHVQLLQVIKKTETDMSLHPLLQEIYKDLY
The data set can be described thus: Inhibition of PPARgamma activity in human U373 cells at 50 uM after 6 hrs by spectrophotometric analysis relative to control. Format: cell-based. As to conditions: U-373MG ATCC. The essentials:
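Human U373 glioblastoma cells exposed to compound for 6 h, then detached with trypsin. Nuclear extracts prepared by hypotonic lysis with Nonidet P-40 and extraction buffer with protease inhibitor, clarified at 14 000 g, 4 °C. Extracts bound overnight at 4 °C in a PPAR-γ transcription factor ELISA kit, with primary antibody then HRP anti-rabbit. Absorbance read at 450 nm; triplicates, mean ± SD versus control.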

Data set [2] concerns U-373MG ATCC. The data set can be described thus: Activation of chymotrypsin-like activity of 20S proteasome in human U373 cells at 50 uM after 2 days by bioluminescence assay. Type of data set: cell-based. The essentials: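 Chymotrypsin-like site, substrate Suc-LLVY-Glo. U373 cells were seeded at 5000 cells/mL for 48 h and exposed two days. After a PBS wash and 0.025% digitonin permeabilisation, Proteasome-Glo reagent was added. Bioluminescence was read after 10 min dark incubation. Triplicates, normalised by a concurrent MTT viability assay run in identical conditions.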

For data set [3], the system named is U-373MG ATCC. The data set can be described thus: Inhibition of trypsin-like activity of 20S proteasome in human U373 cells at 50 uM after 2 days by bioluminescence assay. Format: cell-based. In short, it runs like this:
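U373 GBM cells seeded at 5000 cells/mL and grown 48 h, then treated for two days. Cells washed in PBS and permeabilised with 0.025% digitonin. Proteasome-Glo reagent added with Suc-LLVY-Glo (chymotrypsin-like), Z-LRR-Glo (trypsin-like) or Z-nLPnLD-Glo (caspase-like) substrate. Luminescence read after 10 min in the dark and normalised to a parallel MTT viability assay; triplicates. MG-132 at 0.5 μM used as reference.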

Data set [4] deals with U-373MG ATCC. The data set can be described thus: Activation of caspase-like activity of 20S proteasome in human U373 cells at 50 uM after 2 days by bioluminescence assay. Type of data set: cell-based. In short, it runs like this: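 Caspase-like site, substrate Z-nLPnLD-Glo. U373 cells were plated at 5000 cells/mL for 48 h, then treated two days. Cells were PBS-washed and permeabilised with 0.025% digitonin before Proteasome-Glo reagent was added. Luminescence was read after 10 min in the dark. Triplicates, normalised to a parallel MTT viability assay under identical conditions.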

Data set [5] can be described thus: Chemical stability of the compound in MEM cell culture medium after 7 days by HPLC analysis. As to conditions: read-out: Stability. Type of data set: physicochemical. In short, it runs like this: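 Compound incubated in MEM culture medium at 37 °C for 7 days, then analysed by HPLC on RX-C8 (5 μm) column with MeOH–water 90:10 (0.1% TFA), diode-array detection. Expressed as % of incubated compound recovered.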

In a further data set the test system is A549. The experiment in a line: Growth inhibition in apoptosis-resistant human A549 after 3 days by MTT assay. Format: functional. Particulars: A549, 72 h. The essentials:
(§1)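 Cells grown in RPMI with 10% heat-inactivated FCS, 4 mM glutamine, gentamicin and penicillin–streptomycin. Drug exposure 3 days, growth read by MTT colorimetric assay. Nine concentrations from 0.01 to 100 μM in semilog steps, six replicates each; IC50 derived per cell line.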
In general terms: Formazan colour is commonly taken as a measure of viable cells.

In a further data set the test system is SK-MEL-28. The data set can be described thus: Growth inhibition in apoptosis-resistant human SK-MEL-28 after 3 days by MTT assay. Type of data set: functional. Particulars: SK-MEL-28, 72 h. The essentials: as §1
The subject of another data set is T98G. The data set can be described thus: Growth inhibition in apoptosis-resistant human T98G after 3 days by MTT assay. Format: functional. As to conditions: 72 h. The essentials:
as §1

Data set [6] in a line: Growth inhibition in apoptosis-resistant human U373 after 3 days by MTT assay. Type of data set: functional, U-373MG ATCC. As to conditions: U373 MG, 72 h. The essentials: as §1
The next data set has as its system Hs 683. The data set can be described thus: Growth inhibition in apoptosis-sensitive human Hs683 after 3 days by MTT assay. Format: functional. Particulars: Hs 683, 72 h. In short, it runs like this:
as §1

For another data set, the system named is PC-3. The experiment in a line: Growth inhibition in apoptosis-sensitive human PC3 after 3 days by MTT assay. As to conditions: PC-3, 72 h. Type of data set: functional. The essentials:
as §1

A further data set relates to MCF7. The data set can be described thus: Growth inhibition in apoptosis-sensitive human MCF7 after 3 days by MTT assay. Particulars: MCF7, 72 h. Type of data set: functional. In short, it runs like this:
as §1

The next data set concerns B16-F10. The data set can be described thus: Growth inhibition in mouse B16F10 after 3 days by MTT assay. Format: functional. Particulars: B16-F10, 72 h. In short, it runs like this:
as §1

The source of these data is ChEMBL document CHEMBL1833790, “N-(2-{3-[3,5-bis(trifluoromethyl)phenyl]ureido}ethyl)-glycyrrhetinamide (6b): a novel anticancer glycyrrhetinic acid derivative that targets the proteasome and displays anti-kinase activity” (J Med Chem, 2011).

The source made the active and inactive calls. No cut-off for these calls is given here.

With `CC1(C)[C@@H](O)CC[C@]2(C)[C@H]3C(=O)C=C4[C@@H]5C[C@@](C)(C(=O)NCc6ccc(C(F)(F)F)cc6)CC[C@]5(C)CC[C@@]4(C)[C@]3(C)CC[C@@H]12`, the inhibition result (in data set [1]; in the data set on U-373MG ATCC [3]) was “Active” throughout. The outcome with U-373MG ATCC [2] and in the data set with U-373MG ATCC [4] was Active. Besides, the remaining at 168 h in data set [5] came out at 95%. Besides, the GI50 in the data set on A549 worked out at 37 µM; in the data set on SK-MEL-28, 65 µM; with T98G it was 67 µM; in [6], 44 µM; with Hs 683 it was 49 µM; with PC-3 it was 35 µM. Further, the figures for the GI50 in the data set with MCF7 and in the data set on B16-F10 were 29 µM and 39 µM, respectively.

For orientation: GI50 means the concentration that inhibits growth by half. Read a low GI50 as greater sensitivity of the cells.
